These results are taken from article PMC4535313 (Bioorganic & medicinal chemistry letters, 2014).

The nature of data set [1]: Metabolic stability in rat microsomes. In kind it is in vitro ADME.
The next data set deals with T1, PLD1 (Homo sapiens, UniProt Q13393).
T1 sequence (Q13393 1-1074): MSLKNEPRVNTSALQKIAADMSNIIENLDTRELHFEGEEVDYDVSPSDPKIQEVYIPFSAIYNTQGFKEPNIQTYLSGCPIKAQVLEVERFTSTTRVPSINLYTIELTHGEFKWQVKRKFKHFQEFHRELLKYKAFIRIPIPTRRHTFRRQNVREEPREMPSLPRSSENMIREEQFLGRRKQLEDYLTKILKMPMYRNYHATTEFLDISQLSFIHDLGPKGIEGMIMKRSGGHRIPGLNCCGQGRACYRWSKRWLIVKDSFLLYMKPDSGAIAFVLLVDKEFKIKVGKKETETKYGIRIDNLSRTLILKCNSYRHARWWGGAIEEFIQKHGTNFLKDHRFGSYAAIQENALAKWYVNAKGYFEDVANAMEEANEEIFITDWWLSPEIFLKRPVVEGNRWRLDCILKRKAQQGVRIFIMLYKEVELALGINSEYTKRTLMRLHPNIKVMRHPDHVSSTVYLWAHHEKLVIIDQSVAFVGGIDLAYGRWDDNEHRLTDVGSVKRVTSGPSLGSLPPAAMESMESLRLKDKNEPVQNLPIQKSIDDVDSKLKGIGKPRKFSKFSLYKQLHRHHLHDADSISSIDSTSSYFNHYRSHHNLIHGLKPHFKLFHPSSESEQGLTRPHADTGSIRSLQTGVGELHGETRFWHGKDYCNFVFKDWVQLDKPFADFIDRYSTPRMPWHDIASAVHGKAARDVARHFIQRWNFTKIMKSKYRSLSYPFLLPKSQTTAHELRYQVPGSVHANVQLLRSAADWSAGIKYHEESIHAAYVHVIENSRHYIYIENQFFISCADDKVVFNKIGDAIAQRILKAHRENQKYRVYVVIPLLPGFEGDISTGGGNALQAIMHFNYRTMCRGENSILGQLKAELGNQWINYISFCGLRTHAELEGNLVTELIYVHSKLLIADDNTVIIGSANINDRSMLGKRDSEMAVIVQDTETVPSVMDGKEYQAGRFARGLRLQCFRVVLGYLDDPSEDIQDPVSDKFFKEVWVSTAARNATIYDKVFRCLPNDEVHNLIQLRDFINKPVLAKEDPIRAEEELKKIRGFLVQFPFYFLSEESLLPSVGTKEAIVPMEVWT
Kind of data set: Cellular PLD1 assay with Calu-1 cells. In kind it is cell-based. A digest of the protocol: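 Calu-1 cells used for cell-based PLD1 inhibition readout. Each IC50 determined in triplicate.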

In another data set the target is PLD2 (Homo sapiens, UniProt O14939). Particulars: recently reported inhibitors, Fig. 1; cited from earlier work.
PLD2, sequence (O14939 whole entry, species assumed): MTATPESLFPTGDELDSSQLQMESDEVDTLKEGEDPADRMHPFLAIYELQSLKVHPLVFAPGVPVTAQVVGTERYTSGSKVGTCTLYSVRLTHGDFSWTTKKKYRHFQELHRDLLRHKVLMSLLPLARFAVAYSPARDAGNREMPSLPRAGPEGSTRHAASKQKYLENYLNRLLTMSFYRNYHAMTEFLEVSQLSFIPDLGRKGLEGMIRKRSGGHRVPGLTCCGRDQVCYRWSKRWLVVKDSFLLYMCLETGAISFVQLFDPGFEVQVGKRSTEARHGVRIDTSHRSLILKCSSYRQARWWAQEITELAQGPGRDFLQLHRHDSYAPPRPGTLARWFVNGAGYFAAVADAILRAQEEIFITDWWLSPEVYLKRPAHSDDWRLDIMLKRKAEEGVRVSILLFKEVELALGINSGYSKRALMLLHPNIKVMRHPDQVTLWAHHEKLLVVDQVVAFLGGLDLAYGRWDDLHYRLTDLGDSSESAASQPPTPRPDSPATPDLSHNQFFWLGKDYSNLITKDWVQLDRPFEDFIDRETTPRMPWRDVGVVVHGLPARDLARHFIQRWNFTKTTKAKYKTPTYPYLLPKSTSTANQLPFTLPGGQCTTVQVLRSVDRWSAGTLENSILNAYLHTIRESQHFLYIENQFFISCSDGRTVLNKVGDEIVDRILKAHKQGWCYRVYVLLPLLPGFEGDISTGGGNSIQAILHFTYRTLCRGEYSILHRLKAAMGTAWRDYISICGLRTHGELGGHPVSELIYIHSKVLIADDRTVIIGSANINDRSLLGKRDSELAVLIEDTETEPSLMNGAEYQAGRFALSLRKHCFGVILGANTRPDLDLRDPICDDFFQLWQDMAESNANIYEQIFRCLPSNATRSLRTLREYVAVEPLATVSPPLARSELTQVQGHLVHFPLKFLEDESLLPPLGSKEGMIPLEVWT

In data set [1], `CC1CC(n2c(=O)[nH]c3ccccc32)CCN1CCNC(=O)c1ccc(F)cc1` (stereo not drawn) [compound 9] showed a Clhep of 70 mL/min/kg.
As to `CC(CNC(=O)c1ccc(F)c(F)c1)N1CCC2(CC1)C(=O)NCN2c1ccccc1` (stereo not drawn) [8f], the half-maximal inhibitory concentration (IC50) against PLD1 is approximately 1000 nM.
As to `O=C(NCCN1CCC2(CC1)C(=O)NCN2c1cccc(F)c1)c1ccc(F)c(F)c1` [compound 4], the “fold PLD2 selective” value on PLD2 is 53 fold.

For orientation: IC50 means the concentration that gives 50% inhibition.
